{
  "source": "ChEMBL document CHEMBL5126610",
  "about": "“Beyond Retigabine: Design, Synthesis, and Pharmacological Characterization of a Potent and Chemically Stable Neuronal Kv7 Channel Activator with Anticonvulsant Activity” (J Med Chem, 2022)",
  "key": {"[1]": {"assay": "Photo stability of compound in saline at 10 uM irradiated with UV for 3 hrs by HPLC analysis", "type": "physicochemical", "details": "buffer", "procedure,_shortened": "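Compounds in DMSO diluted into buffered aqueous solution pH 7.4 to a final 10 µM. Irradiated in 1 cm quartz cells by a 150 W UV lamp at 20 cm for 3 h; dark controls held at 37 °C. Aliquots analysed by UHPLC on C18 with TFA water/ACN gradient: 220 nm for loss of parent, 550 nm for phenazine/phenazinium dimers.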"}, "[2]": {"target": "T1, Voltage-gated potassium channel, KQT; KCNQ2(Kv7.2)/KCNQ3(Kv7.3) (Homo sapiens) (UniProt O43526+O43525)", "assay": "Activation of Kv7.2/Kv7.3 channel (unknown origin) expressed in CHO cells assessed as leftward shift change in half activation potential at 1 uM measured after 24 hrs by whole cell patch clamp based electrophysiological method", "details": "filed as activator"}, "[3]": {"target": "T1, Voltage-gated potassium channel, KQT; KCNQ2(Kv7.2)/KCNQ3(Kv7.3) (Homo sapiens)", "assay": "Activation of Kv7.2/Kv7.3 channel (unknown origin) expressed in CHO cells at -80 mV measured after 24 hrs by whole cell patch clamp based electrophysiological method", "details": "filed as activator"}, "Mus musculus [4]": {"system": "Mus musculus", "assay": "Anticonvulsant activity in PTZ induced C57BL/6 mouse acute seizure model assessed as seizure score at 3 mg/kg, ip pretreated for 30 mins followed by PTZ injection and measured upto 30 mins by Liittjohann's scale analysis", "type": "functional", "details": "time 60 min, 1 h", "procedure,_shortened": "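Male C57Bl/6 mice given drug i.p. in saline with 2% Tween-20 and 2% PEG-400 (0.01 mL/g), 30 min before PTZ 100 mg/kg s.c. Observed in Plexiglass boxes for 30 min. Maximal severity scored on the revised Lüttjohann 9-point scale (0–8), latency to maximal seizure recorded. One-way ANOVA with Tukey.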"}, "[5]": {"target": "T1, Voltage-gated potassium channel, KQT; KCNQ2(Kv7.2)/KCNQ3(Kv7.3) (Homo sapiens)", "assay": "Activation of Kv7.2/Kv7.3 channel (unknown origin) expressed in CHO cells assessed as half activation potential measured after 24 hrs by whole cell patch clamp based electrophysiological method", "details": "filed as activator"}, "Mus musculus [6]": {"system": "Mus musculus", "assay": "Anticonvulsant activity in PTZ induced C57BL/6 mouse acute seizure model assessed as seizure score at 0.3 mg/kg, ip pretreated for 30 mins followed by PTZ injection and measured upto 30 mins by Liittjohann's scale analysis", "type": "functional", "details": "time 60 min, 1 h", "procedure,_shortened": "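Male C57Bl/6 mice, drug in saline with 2% Tween-20 and 2% PEG-400, given i.p. at 0.01 mL/g 30 min before PTZ (100 mg/kg s.c. in saline). Animals watched in clear boxes for 30 min. Maximal severity was scored on the revised Lüttjohann 9-point scale (0 whisker trembling to 8 wild jumping). Group mean reported.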"}, "[7]": {"assay": "Toxicity in PTZ induced C57BL/6 mouse acute seizure model assessed as in mortality at 0.3 mg/kg, ip", "type": "organism-based", "details": "in vivo", "procedure,_shortened": "(§1)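 Male C57Bl/6 mice were pretreated i.p. with drug in saline containing 2% Tween-20 and 2% PEG-400, 30 min before PTZ (100 mg/kg s.c.). Vehicle controls received the vehicle alone. Survival was recorded as animals alive at the end of the 60 min observation period after PTZ and expressed as percent (surviving/total) per group.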"}, "[8]": {"assay": "Toxicity in PTZ induced C57BL/6 mouse acute seizure model assessed as mortality at 1 mg/kg, ip", "type": "organism-based", "details": "in vivo", "procedure,_shortened": "as §1"}, "[9]": {"target": "T1, Voltage-gated potassium channel, KQT; KCNQ2(Kv7.2)/KCNQ3(Kv7.3) (Homo sapiens)", "assay": "Activation of Kv7.2/Kv7.3 channel (unknown origin) expressed in CHO cells assessed as slope of fluorescent signal at 10 uM by FluxOR fluorescent dye based assay", "type": "cell-based", "details": "filed as activator", "procedure,_shortened": "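CHO clone stably expressing Kv7.2/Kv7.3 (PiggyBac, puromycin 4 µg/mL), seeded 1.6 × 10^4 cells/well on poly-D-lysine, assayed 24 h later. FluxOR II thallium flux, wash method, ex 485/em 520 nm. Tl+ stimulus buffer added after 5 s, read every 1 s for 50 s. Initial slope taken from 5–15 s. Vehicle 0.1% DMSO, 10 µM retigabine reference; only runs with Z' > 0.5 kept; ≥3 experiments.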"}},
  "note": "Activity calls are given as the source filed them. The calls are words filed in the database; no cut-off is given here.",
  "data": [
    {"smiles": "CCCCCCC(=O)Nc1ccc(NCc2ccccc2F)cc1N", "values": [
      {"measurement": "Stability", "setting": "[1]", "value": "Stable"}
    ]},
    {"smiles": "CCOC(=O)Nc1ccc(NCc2ccc(C(F)(F)F)cc2)c(F)c1N", "values": [
      {"measurement": "delta(V1/2)", "setting": "[2]", "value": 40, "unit": "mV"},
      {"measurement": "Activity", "setting": "[3]", "value": "Active"}
    ]},
    {"smiles": "CCCCCCC(=O)Nc1ccc(NCc2ccccc2)cc1N", "values": [
      {"measurement": "Stability", "setting": "[1]", "value": "Stable"}
    ]},
    {"smiles": "CC(C)(C)CC(=O)Nc1ccc(NCc2ccc(C(F)(F)F)cc2)cc1N1CCCC1", "values": [
      {"measurement": "Stability", "setting": "[1]", "value": "Unstable"}
    ]},
    {"smiles": "O=C1c2ccccc2C(Cc2ccncc2)(Cc2ccncc2)c2ccccc21", "values": [
      {"measurement": "Activity", "setting": "Mus musculus [4]", "value": 7.3}
    ]},
    {"smiles": "CCCCCCCC(=O)Nc1ccc(NCc2ccc(C(F)(F)F)cc2)cc1N", "values": [
      {"measurement": "Stability", "setting": "[1]", "value": "Stable"}
    ]},
    {"smiles": "Nc1cc(NCc2ccc(C(F)(F)F)cc2)ccc1NC(=O)CCC1CCCCC1", "values": [
      {"measurement": "Stability", "setting": "[1]", "value": "Stable"}
    ]},
    {"smiles": "CC(C)(C)CC(=O)Nc1ccc(NCc2ccc(C(F)(F)F)cc2)cc1N1CCCCC1", "values": [
      {"measurement": "Stability", "setting": "[1]", "value": "Unstable"}
    ]},
    {"smiles": "CC(C)(C)CC(=O)Nc1ccc(NCc2ccc(C(F)(F)F)cc2)c(F)c1N", "values": [
      {"measurement": "V1/2", "setting": "[5]", "value": -30.2, "unit": "mV"},
      {"measurement": "Activity", "setting": "[3]", "value": "Active"},
      {"measurement": "Activity", "setting": "Mus musculus [6]", "value": 6},
      {"measurement": "Activity", "setting": "[7]", "value": 87, "unit": "%"},
      {"measurement": "Activity", "setting": "[8]", "value": 100, "unit": "%"}
    ]},
    {"smiles": "CCOC(=O)Nc1ccc(NCc2ccc(F)cc2)cc1N", "values": [
      {"measurement": "Activity", "setting": "[3]", "value": "Active"}
    ]},
    {"smiles": "CC(C)(C)CC(=O)Nc1ccc(NCc2ccc(C(F)(F)F)cc2)cc1N", "values": [
      {"measurement": "Stability", "setting": "[1]", "value": "Stable"}
    ]},
    {"smiles": "CCCCCCC(=O)Nc1ccc(CCc2ccc(C(F)(F)F)cc2)cc1N", "values": [
      {"measurement": "Activity", "setting": "[9]", "value": 0.0087}
    ]},
    {"smiles": "CCCCCCC(=O)Nc1ccc(NCc2ccc(C(F)(F)F)cc2)cc1N", "values": [
      {"measurement": "Stability", "setting": "[1]", "value": "Stable"}
    ]},
    {"smiles": "CC(C)(C)CC(=O)Nc1ccc(NCc2c(F)cccc2F)cc1N", "values": [
      {"measurement": "Stability", "setting": "[1]", "value": "Stable"}
    ]}
  ]
}
